In assay [1] the test system is NCI sixty human tumor cell line panel. Kind of assay: NCI sixty human tumor cell line panel, single dose 10 μM. The assay is classed as cell-based. The conditions noted are these: for activity at 10 µM: read-out: Mean % growth at 10 μM; for growth inhibition activity (in words): NCI 60 single dose 10 μM; for Mean % growth at 10 μM: mean growth percent over NCI 60 panel, single dose 10 μM.

Assay [2] concerns HeLaM cells. The experiment in a line: Flow cytometry cell cycle analysis. The following applies: 72 hr post treatment (DMSO 14%). The assay is classed as cell-based. In short, it runs like this: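 5 × 10^5 HeLaM cells plated, treated next day with test compound or DMSO for 24, 48 or 72 h. All cells (floating and attached) collected and fixed in 70% ethanol (final). […] 10 μg/ml, 30 min, 37 °C, then propidium iodide in PBS + 2% FBS. SubG1 gated; subG1 excluded before modeling live-cell cycle distribution.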
In general terms: In flow cytometry, cells or beads pass a laser one at a time.

Assay [3] concerns mitotic spindle of HeLaM cells. The assay is classed as cell-based. The conditions noted are these: compound 10 μM + MG132 + ZM447439 (DMSO+MG132+ZM447439 3%).
The target in assay [4] is T1, HDAC8 (Homo sapiens, UniProt Q9BY41).
T1 sequence (Q9BY41 1-377): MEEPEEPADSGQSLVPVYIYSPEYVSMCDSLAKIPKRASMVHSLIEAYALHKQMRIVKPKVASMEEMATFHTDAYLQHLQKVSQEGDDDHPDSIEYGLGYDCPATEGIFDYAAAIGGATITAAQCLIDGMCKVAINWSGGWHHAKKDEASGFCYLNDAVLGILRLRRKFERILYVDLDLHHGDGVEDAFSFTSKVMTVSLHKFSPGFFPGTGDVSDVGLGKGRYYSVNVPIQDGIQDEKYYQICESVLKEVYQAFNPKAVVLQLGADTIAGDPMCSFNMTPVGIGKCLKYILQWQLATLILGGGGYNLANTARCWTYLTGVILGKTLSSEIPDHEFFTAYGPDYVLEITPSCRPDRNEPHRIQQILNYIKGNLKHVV
The experiment in a line: HDAC-Glo inhibitor testing with recombinant HDAC8. The format is biochemical. The following applies: read-out: HDAC8 activity remaining.

For `O=C(Cc1ccc(/C=C/C(=O)c2ncc[nH]2)cc1)Nc1ccc(C(F)(F)F)cc1` [IPE-11, (E)-2-(4-(3-(1H-Imidazole-2-yl)-3-oxoprop-1-en-1-yl)phenyl)-N-(4-(trifluoromethyl)phenyl)acetamide], the activity at 10 µM in assay [1] (Homo sapiens) is 23.5%. The same measure, in the same setting: the result for `O=C(Cc1ccc(/C=C/C(=O)c2ncc[nH]2)cc1)Nc1cc(F)c(F)c(F)c1` [IPE-12, (E)-2-(-4(3-(1H-imidazol-2-yl)-3-oxoprop-1-en-1-yl)phenyl)-N-(3,4,5-trifluorophenyl)acetamide] reads 51.1%; that for `Cn1ccnc1C(=O)/C=C/c1ccc(CC(=O)Nc2ccc(C(F)(F)F)cc2)cc1` [IPE-23, (E)-2-(4-(3-(1-methyl-1H-imidazol-2-yl)-3-oxoprop-1-en-1-yl)phenyl)-N-(4-(trifluoromethyl)phenyl)acetamide], 13%; that for `O=C(Cc1ccc(/C=C/C(=O)c2ncccn2)cc1)Nc1ccccc1` [PPE-31, (E)-2-(4-(3-Oxo-3-(pyrimidin-2-yl)prop-1-en-1-yl)phenyl)-N-phenylacetamide], 99.1%. For `O=C(Cc1ccc(/C=C/C(=O)c2ncc[nH]2)cc1)Nc1cccc2ccccc12` [IPE-6, (E)-2-(4-(3-(1H-imidazol-2-yl)-3-oxoprop-1-en-1-yl)phenyl)-N-(naphthalen-1-yl)acetamide], in assay [1] (Homo sapiens), the activity at 10 µM was determined as 76.3%. Take `CN1CCc2c(c3ccccc3n2Cc2ccc(C(=O)NO)cc2)C1` [Tubastatin A, reference compound]: in assay [2], the subG1 population result is “little effect on subG1”. Moreover, the spindle collapse entry in assay [3] is recorded as “did not produce the same aberrant spindle”. For orientation: remaining activity means the activity still measured, relative to the control. Take `Cn1ccnc1C(=O)C1CC1c1ccc(CC(=O)Nc2ccc(Br)cc2)cc1` (centres unmarked) [IPE-29, N-(4-bromophenyl)-2-(4-(2-(1-methyl-1H-imidazole-2-carbonyl)cyclopropyl)phenyl)acetamide]: the remaining activity at 100 µM in assay [4] lay in the range of 20 to 60%. For the same molecule, the activity at 10 µM in assay [1] (Homo sapiens) amounted to 98.7%. The “growth inhibition activity (in words)” value in assay [1] is “virtually inactive”. `O=C(Cc1ccc(/C=C/C(=O)c2ccccc2O)cc1)Nc1cccc2ccccc12` [HPE-36, (E)-2-(4-(3-(2-Hydroxyphenyl)-3-oxoprop-1-en-1-yl)phenyl)-N-(naphthalen-1-yl)acetamide]: the activity at 10 µM in assay [1] (Homo sapiens) worked out at 96.2%. Regarding `CCn1ccnc1C(=O)/C=C/c1ccc(CC(=O)Nc2ccc(F)cc2)cc1` [IPE-21, (E)-2-(4-(3-(1-Ethyl-1H-imidazol-2-yl)-3-oxoprop-1-en-1-yl)phenyl)-N-(4-fluorophenyl)acetamide], the activity at 10 µM in assay [1] (Homo sapiens) was 29.2%. Usually inhibition stands for the relative decrease from the control value, in per cent. Regarding `O=C(Cc1ccc(/C=C/C(=O)c2ncc[nH]2)cc1)Nc1ccccc1` [IPE-1, (E)-2-(4-(3-(1H-Imidazol-2-yl)-3-oxoprop-1-en-1-yl)phenyl)-N-phenylacetamide], the activity at 10 µM in assay [1] (Homo sapiens) stood at 45.3%. Further, the inhibition at 10 µM in assay [1] (Homo sapiens, read-out: growth inhibition at 10 μM) was over 50%. On to `Cn1ccnc1C(=O)/C=C/c1ccc(CC(=O)Nc2ccc(Cl)cc2)cc1` [IPE-17, (E)-N-(4-chlorophenyl)-2-(4-(3-(1-methyl-1H-imidazol-2-yl)-3-oxoprop-1-en-1-yl)phenyl)acetamide], for which the activity at 10 µM in assay [1] (Homo sapiens) was 19.3%. As to `CN(C)c1ccc(NC(=O)Cc2ccc(/C=C/C(=O)c3ccccc3O)cc2)cc1` [HPE-35, (E)-N-(4-(Dimethylamino)phenyl)-2-(4-(3-(2-hydroxyphenyl)-3-oxoprop-1-en-1-yl)phenyl)acetamide], the activity at 10 µM in assay [1] (Homo sapiens) is 85.9%. With `O=C(Cc1ccc(/C=C/C(=O)c2ncc[nH]2)cc1)Nc1c(F)c(F)c(F)c(F)c1F` [IPE-13, (E)-2-(-4(3-(1H-imidazol-2-yl)-3-oxoprop-1-en-1-yl)phenyl)-N-(perfluorophenyl)acetamide], the activity at 10 µM in assay [1] (Homo sapiens) was determined as 91.8%. Take “4-(3-(2-Hydroxyphenyl)-3-oxopropyl)phenyl)-N-(naphthalen-1-yl)acetamide [HPE-33]”: the “Mean % growth at 10 μM” value in assay [1] came to 91.98%. On to `O=C(Cc1ccc(/C=C/C(=O)c2ncc[nH]2)cc1)Nc1ccc(S(F)(F)(F)(F)F)cc1` [IPE-10, (E)-2-(-4(3-(1H-imidazol-2-yl)-3-oxoprop-1-en-1-yl)phenyl)-N-(4-pentafluorosulfaneyl)acetamide], for which, in assay [1], the “Mean % growth at 10 μM” value turned out to be 64.07%. As to `CN(C)c1ccc(NC(=O)Cc2ccc(/C=C/C(=O)c3ncc[nH]3)cc2)cc1` [IPE-5, (E)-2-(4-(3-(1H-imidazol-2-yl)-3-oxoprop-1-en-1-yl)phenyl)-N-(4-(dimethylamino)phenyl)acetamid], in assay [1] (Homo sapiens), the activity at 10 µM is 52.1%. The same measure, in the same setting: the figure for `O=C(Cc1ccc(/C=C/C(=O)c2ccccc2O)cc1)Nc1ccccc1` [HPE-32, (E)-2-(4-(3-(2-Hydroxyphenyl)-3-oxoprop-1-en-1-yl)phenyl)-N-phenylacetamide] is 85.9%.

With `O=C(Cc1ccc(/C=C/C(=O)c2nccs2)cc1)Nc1ccccc1` [TPE-30, (E)-2-(4-(3-Oxo-3-(thiazol-2-yl)prop-1-en-1-yl)phenyl)-N-phenylacetamide], in assay [1] (Homo sapiens), the activity at 10 µM worked out at 84.3%. In assay [1], the “growth inhibition activity (in words)” value is “inactive”. With `COc1ccc(NC(=O)Cc2ccc(/C=C/C(=O)c3ncc[nH]3)cc2)cc1` [IPE-4, (E)-2-(4-(3-(1H-imidazol-2-yl)-3-oxoprop-1-en-1-yl)phenyl)-N-(4-methoxyphenyl)acetamide], the activity at 10 µM in assay [1] (Homo sapiens) is 66.8%.

Regarding `O=C(Cc1ccc(/C=C/C(=O)c2ncc[nH]2)cc1)NC1CCCCC1` [IPE-2, (E)-2-(4-(3-(1H-Imidazol-2-yl)-3-oxoprop-1-en-1-yl)phenyl)-N-cyclohexylacetamide], the activity at 10 µM in assay [1] (Homo sapiens) was 70%. Further, the “growth inhibition activity (in words)” value in assay [1] is “almost completely inactive”.

`O=C(Cc1ccc(CCC(=O)c2ncc[nH]2)cc1)Nc1ccccc1` [IPE-28, 2-(4-(3-(1H-imidazol-2-yl)-3-oxopropyl)phenyl)-N-phenylacetamide]: in assay [1] (Homo sapiens), the activity at 10 µM was 92.8%. In addition, the “growth inhibition activity (in words)” value in assay [1] is “virtually inactive”. For `Cn1ccnc1C(=O)/C=C/c1ccc(CC(=O)NC2CCCCC2)cc1` [IPE-15, (E)-N-Cyclohexyl-2-(4-(3-(1-methyl-1H-imidazol-2-yl)-3-oxoprop-1-en-1-yl)phenyl)acetamide], the activity at 10 µM in assay [1] (Homo sapiens) stood at 57.7%. As to `O=C(Cc1ccc(/C=C/C(=O)c2ncc[nH]2)cc1)Nc1cc(C(F)(F)F)cc(C(F)(F)F)c1` [IPE-14, (E)-2-(-4(3-(1H-imidazol-2-yl)-3-oxoprop-1-en-1-yl)phenyl)-N-(bis(3,5-trifluoromethyl)phenyl)acetamide], in assay [1], the “Mean % growth at 10 μM” value worked out at 77.21%. In the case of `O=C(Cc1ccc(/C=C/C(=O)c2nccn2Cc2ccccc2)cc1)Nc1ccc(F)cc1` [IPE-20, (E)-2-(4-(3-(1-Benzyl-1H-imidazol-2-yl)-3-oxoprop-1-en-1-yl)phenyl)-N-(4-fluorophenyl)acetamide], the activity at 10 µM in assay [1] (Homo sapiens) is 54.7%. In the case of `O=C(Cc1ccc(C(O)CC(=O)c2ccccc2O)cc1)Nc1ccccc1` (centres unmarked) [HPE-34, 2-(4-(1-Hydroxy-3-(2-hydroxyphenyl)-3-oxopropyl)phenyl)-N-phenylacetamide], the activity at 10 µM in assay [1] (Homo sapiens) came to 89.6%.

For the origin of these results see PMC8530978 (Bioorganic chemistry, 2021).
